Efflux pump inh: blocks antifungal efflux pumps in multiplex yeast assay; S. cerevisiae Candida pump triplex, Nile Red efflux; inhibition, % at 10 µM; actives 0.44% (n = 330,000);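 active means plate passing quality check with inhibition over a set limit, or well fluorescence over plate mean plus 4 SD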;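 further: Nile Red retained in pooled yeast measured as flow cytometry median fluorescence; 0% = buffer negative control and 100% = Enniatin B positive control; higher means more Nile Red kept so more efflux inhibition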
AI-2 QS mod: Vibrio harveyi AI-2 quorum sensing modulation | Vibrio harveyi JMH597 AI-2 luminescence/OD600 ratio, 9 h; active compounds read low; strain lacks LuxN and CqsS sensors; 0 = neutral-control median | activity change, % at 7.5 µM | actives 0.4% (n = 300,000) | AID 2094; in the data active means activity change below about -75%, passing the limit was not always enough;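 further: luminescence divided by OD600 gain over 9 h not by final OD600 alone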
PolyA inh: inhibitors of polyadenylation in S. cerevisiae. activity score, % at 12 µM. S. cerevisiae SKY197-pL101 polyadenylation reporter, beta-gal luminescence; efflux-impaired pdr1/pdr3 knockout yeast; score 100 = 6 SD above DMSO. actives 0.02% (n = 300,000). AID 1875;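 active means lowest replicate activity score at least 50, where 100 means six control SD above control mean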;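 further: yeast exposed to compound for 9 h at 30 °C; higher score means more reporter readthrough which indicates perturbed polyadenylation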
T cruzi repl: blocks replication of Trypanosoma cruzi | T. cruzi beta-gal in NIH3T3, luminescence, 90 h | inhibition, % (no concentration beside the values) | actives 1.4% (n = 300,000) | AID 1885;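 active means mean inhibition across valid replicates above about 55%, limit read from the data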;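 further: signal also drops with host cell toxicity which is not excluded here; 0% = plate median of DMSO wells and 100% = zero luminescence signal; higher percent means less beta-gal luminescence so fewer parasites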
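assay system = mouse NIH/3T3 fibroblasts infected with β-gal-expressing T. cruzi Tulahuen C4 | input = 5,000 NIH/3T3 host cells per well | buffer or medium = DMEM plus 2% FBS | timing = 3 h host attachment, then at least 90 h co-culture | measured by = GalScreen luminescence, 60 min | evaluation = luminescence reflecting intracellular parasite burden, expressed as percent inhibition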
HDAC3 inhib: inhibitors of human histone deacetylase 3; O15379; recombinant HDAC3, fluorogenic peptide/trypsin coupled, fluorescence; inhibition, % at 8.3 µM; actives 0.15% (n = 320,000); AID 2718; in the data active means inhibition above about 26%, passing the limit was not always enough
Target sequence (O15379 whole entry, looked up): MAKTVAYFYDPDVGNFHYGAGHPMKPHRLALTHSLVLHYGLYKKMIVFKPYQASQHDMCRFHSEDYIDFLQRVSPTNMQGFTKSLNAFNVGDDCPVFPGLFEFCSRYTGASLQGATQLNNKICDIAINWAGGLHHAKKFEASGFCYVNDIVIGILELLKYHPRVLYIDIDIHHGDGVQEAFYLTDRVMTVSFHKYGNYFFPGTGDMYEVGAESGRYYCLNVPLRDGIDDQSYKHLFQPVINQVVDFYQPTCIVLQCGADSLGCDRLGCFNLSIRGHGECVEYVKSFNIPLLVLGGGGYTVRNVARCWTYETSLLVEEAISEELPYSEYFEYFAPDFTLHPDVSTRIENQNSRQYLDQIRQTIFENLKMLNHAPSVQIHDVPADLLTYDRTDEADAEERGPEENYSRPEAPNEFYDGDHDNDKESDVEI
* hit, by the source's call; ? = inconclusive; . = not tested or not shown. Hits are enriched below; roughly 2.2% of the tested compounds scored in any of these assays.

SMILES	Efflux pump inh	AI-2 QS mod	PolyA inh	T cruzi repl	HDAC3 inhib
Cc1c(Cl)c([N+](=O)[O-])nn1CCCC(=O)Nc1c(Cl)cccc1Cl	0	21	3	15	-3
COCCNC(=O)Cn1cc(/C=N/NC(=O)c2ccc(Oc3ccc(O)cc3)cc2)c2ccccc21	0	8	12	-13	5
Cc1c2cc(O)c(=O)cc-2oc2cc(O)c(O)cc12	1.0*	-17	-1	-1	-1
O=C(c1cc([N+](=O)[O-])cc([N+](=O)[O-])c1)N(Cc1nnc(-c2ccccc2Cl)o1)C1CC1	0	13	-28	75*	-3
COc1cnc(-c2ccccn2)nc1Sc1ccccc1Cl	0	63	-57	60*	3
Cc1nc(/C(N)=N/OC(=O)Cc2ccccc2)no1	0	17	-1	-3	?
Oc1ccc(Cl)cc1CNCc1cccc2ccccc12	0	.	.	.	7
Cc1ccc2sc(N(CCCN(C)C)C(=O)CCS(=O)(=O)c3ccccc3)nc2c1C	0	-3	-7	63*	-5
O=C(c1ccc([N+](=O)[O-])cc1)N1CCSC1c1ccccc1 (stereo not drawn)	0	12	-12	-14	5
C=CCn1c2ccccc2c(=O)c2cc(C#Cc3ccccn3)ccc21	0	.	.	.	-11
Cc1ccc(Nc2nc(CSc3nnc(-c4ccc(F)cc4)n3C)cs2)cc1	0	30	2	-1	-8
CC(C)NC(=O)COc1coc(CN2CCN(c3ccccc3)CC2)cc1=O	0	22	1	-4	-1
c1ccc(CSc2ccc(-c3ccccn3)nn2)cc1	0	-54	-21	58*	4
CCOC(=O)N1CCN(CC(O)COCCC23CC4CC(CC(C4)C2)C3)CC1 (stereo not drawn)	0	19	-2	68*	10
S=c1[nH]c2cc(Cl)ccc2s1	0	-78*	10	-29	7
COc1ccc(/C=C2/SC(=O)N(CC(O)Cn3c4ccccc4c4ccccc43)C2=O)cc1 (stereo not drawn)	0	0	-26	13	2
CC1=NN(c2nc(-c3ccc(C)cc3)cs2)C(=O)C1N=Nc1ccccc1O (stereo not drawn)	0	41	-14	55*	0
CCOc1ccc(CSC2=NCCN2)cc1Cl	0	4	-2	57*	-7
O=C(CCc1nc2ccccc2s1)Nc1cccnc1	0	24	-2	-6	1
Cc1ccc(-n2cc(CN3CCNC(=O)CC3)c(-c3ccc(F)cc3)n2)cc1	0	11	14	21	.
COc1cccc(/C=N/n2c(N)c(S(=O)(=O)c3cccs3)c3nc4ccccc4nc32)c1OC	0	8	-14	35	-13
Cc1ccc(-c2cc(C(F)F)n3ncc(C(=O)N4CCCc5ccccc54)c3n2)cc1	0	-4	6	10	5
CCOC(=O)c1ccc(NS(=O)(=O)c2c(N)n(C)c(=O)n(C)c2=O)cc1	0	16	3	-21	1
Cc1ccccc1/C=N/Nc1nc2ccccc2c(=O)n1O	0	33	13	6	.
CC(=O)NCCOc1nc(N2CCCCC2)nc(N2CCCCC2)n1	0	32	3	3	-1
SMILES	Efflux pump inh	AI-2 QS mod	PolyA inh	T cruzi repl	HDAC3 inhib
Cc1ccc(C(=O)C(C(=O)/C=C/c2ccccc2)=C2SCCCS2)cc1	0	23	-37	59*	10
Clc1ccc(CSc2ccc(-c3ccccn3)nn2)cc1	0	12	1	68*	-5
O=[N+]([O-])c1cnc(Sc2ccncn2)s1	0	-88*	-16	19	9
Cc1c([N+](=O)[O-])nnn1-c1cc(Cl)cc(Cl)c1	0	-18	-2	63*	-1
COc1ccc(C(=O)NC(=S)SCC(=O)O)cc1	0	4	11	-16	1
Cc1cccc(-n2nc(C(=O)c3ccco3)cc(-c3nc4ccccc4[nH]3)c2=N)c1	0	16	-18	54	5
CN(Cc1ccc(Cl)s1)C(=O)CCl	0	23	-15	59*	1
CN(C)c1ccc(NC(=O)COC(=O)c2ccc3c(c2)OCO3)cc1	0	.	.	.	33*
Cc1ccc(N2C(=O)CC(Sc3nc4ccccc4o3)C2=O)cc1Cl (stereo not drawn)	0	-3	-10	69*	2
CCn1ncc(-c2cc(C(=O)O)no2)c1C	0	5	-3	-3	47*
CN(C)CCN(C(=O)c1ccc(S(=O)(=O)N(C)c2ccccc2)cc1)c1nc2cc3c(cc2s1)OCO3	0	3	18	57*	4
COC(=O)c1ccc(CN2CCc3ccccc32)cc1	0	10	11	10	6
CC(=O)c1ccc(S(=O)(=O)N(C)CC(=O)NCc2ccco2)cc1	0	.	.	.	1
CC1CCN(S(=O)(=O)c2ccc3c(c2)C(=NO)c2cc(S(=O)(=O)N4CCC(C)CC4)ccc2-3)CC1	0	.	.	.	-2
COc1cc(-c2cc(-c3ccccc3)nc(SCC(=O)Nc3nccs3)c2C#N)cc(OC)c1OC	0	9	16	55*	-27
O=C(O)CC(=O)Nc1cc(Cl)ccc1O	0	23	2	26	0
Cc1ccccc1NC(=S)N1CCN(c2ccccc2Cl)CC1	0	5	2	12	-1
O=C(COc1ccc([N+](=O)[O-])cc1)NNC(=S)NC(=O)c1ccc(Br)cc1	0	-127*	12	2	8
CC(=O)c1ccc(N=Cc2c(O)n(-c3cc(Cl)ccc3N3CCOCC3)c(=O)c3ccccc23)cc1	0	30	-9	8	6
Cc1cc(C)c(OCCCn2ccnc2)c(C)c1	0	4	-13	22	-1
C=CCOc1c(Br)cc(CNCCCN2CCOCC2)cc1OC	0	6	18	58*	-1
CC1Cc2nc(SCC(=O)NCC3CCCO3)n(-c3ccc(F)cc3)c(=O)c2S1 (stereo not drawn)	0	20	-4	5	9
Cc1cc(NC(=O)C(C)SCC(=O)Nc2ccccc2C(C)(C)C)no1 (stereo not drawn)	0	3	3	2	-5

Screens as filed in PubChem BioAssay.
